Data: ChEMBL document CHEMBL1806419, “18β-Glycyrrhetinic acid derivatives induced mitochondrial-mediated apoptosis through reactive oxygen species-mediated p53 activation in NTUB1 cells” (Bioorg Med Chem, 2011)
Activity calls are given as the source filed them. The rule behind the calls is not given here.

What was measured:
[1] = Cell cycle arrest in human NTUB1 cells assessed as accumulation at G2/M phase at 50 uM after 24 hrs by propidium iodide staining based flow cytometric analysis (reference value: 20.37%); format: functional
How it was run: (§1)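 8×10^5 NTUB1 cells plated, treated 24 h (alongside 10 µM cisplatin, 1 mM NAC, 50 µM H2O2 controls); harvested by trypsinization, fixed overnight in ice-cold MeOH at −20 °C, stained with 50 µg/mL propidium iodide plus 50 µg/mL RNase A in PBS 30 min at room temperature; cell-cycle phase fractions and sub-G1 (apoptotic) DNA content by FACScan flow cytometry; three independent experiments.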

[2] = Increase in ROS generation in human NTUB1 cells at 25 uM after 24 hrs by H2DCFDA staining based flow cytometeric analysis relative to control; format: functional
How it was run: (§2)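 NTUB1 cells (3×10^5 per 6 cm dish) treated 24 h (20 µM cisplatin and 1 mM NAC controls; medium-only control); 10 µM H2DCFDA added 30 min before harvest; trypsinized, PBS-washed, DCF green fluorescence (525 nm band pass, region M1) measured immediately by flow cytometry; percent change vs control; mean ± SD, n = 3.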

[3] = Cell cycle arrest in human NTUB1 cells assessed as accumulation at G1 phase at 25 uM after 24 hrs by propidium iodide staining based flow cytometric analysis (reference value: 50.64%); format: functional; how it was run: as §1
[4] = Cell cycle arrest in human NTUB1 cells assessed as accumulation at subG1 phase at 75 uM after 24 hrs by propidium iodide staining based flow cytometric analysis (reference value: 6.68%); format: functional; how it was run: as §1
[5] = Induction of apoptosis in human NTUB1 cells assessed as increase in JC-1 probe monomers at 50 uM after 24 hrs by flow cytometric analysis; format: functional
How it was run: (§3)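 NTUB1 cells (3×10^5) treated with 10, 25 or 50 µM (10 µM CCCP control), then loaded with 1 µM JC-1 in medium 30 min; washed in PBS, trypsinized, resuspended in PBS/2% BSA; green monomer (R2) and red aggregate (R1) fluorescence by flow cytometry, aggregate/monomer ratio representing membrane potential.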

[6] = Cell cycle arrest in human NTUB1 cells assessed as accumulation at S phase at 25 uM after 24 hrs by propidium iodide staining based flow cytometric analysis (reference value: 20.37%); format: functional; how it was run: as §1
[7] = Induction of apoptosis in human NTUB1 cells assessed as increase in JC-1 probe monomers at 10 uM after 24 hrs by flow cytometric analysis; format: functional
How it was run: (§4)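 NTUB1 bladder carcinoma cells (3 × 10^5) in RPMI 1640 with 10% FBS at 37 °C, 5% CO2, exposed to test agent (10, 25 or 50 µM) with 10 µM CCCP as positive control. Stained 30 min with 1 µM JC-1 in medium, washed, trypsinised, resuspended in PBS/2% BSA. Flow cytometry read green monomer and red aggregate fluorescence; the aggregate/monomer ratio represents membrane potential.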

[8] = Cell cycle arrest in human NTUB1 cells assessed as accumulation at G1 phase at 75 uM after 24 hrs by propidium iodide staining based flow cytometric analysis (reference value: 50.64%); format: functional; how it was run: as §1
[9] = Induction of apoptosis in human NTUB1 cells assessed as increase in JC-1 probe monomers at 25 uM after 24 hrs by flow cytometric analysis; format: functional; how it was run: as §3
[10] = system: PC-3; test: Cytotoxicity against human PC3 cells after 72 hrs by MTT assay; format: functional, cell-based
How it was run: (§5)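 Cells seeded 1800/well in 96-well plates, preincubated overnight at 37 °C, then exposed to graded concentrations for 72 h at 37 °C (NTUB1, PC3 in RPMI 1640; SV-HUC1 in F12; 10% FBS, 5% CO2). MTT (2 mg/mL) added 3 h, formazan dissolved in DMSO, absorbance 540 nm; viability as percent of control; IC50 by median-effect analysis, mean ± SD.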

[11] = Cell cycle arrest in human NTUB1 cells assessed as accumulation at S phase at 75 uM after 24 hrs by propidium iodide staining based flow cytometric analysis (reference value: 20.37%); format: functional; how it was run: as §1
[12] = Induction of apoptosis in human NTUB1 cells assessed as decrease in JC-1 aggregation at 10 uM after 24 hrs by flow cytometric analysis; format: functional; design: scale not given: the % may be the effect or the level left; how it was run: as §4
[13] = Cell cycle arrest in human NTUB1 cells assessed as accumulation at subG1 phase at 25 uM after 24 hrs by propidium iodide staining based flow cytometric analysis (reference value: 6.68%); format: functional; how it was run: as §1
[14] = Cell cycle arrest in human NTUB1 cells assessed as accumulation at subG1 phase after 24 hrs by propidium iodide staining based flow cytometric analysis; format: functional; how it was run: as §1
[15] = Increase in ROS generation in human NTUB1 cells at 10 uM after 24 hrs by H2DCFDA staining based flow cytometeric analysis relative to control; format: functional; how it was run: as §2
[16] = Cell cycle arrest in human NTUB1 cells assessed as accumulation at subG1 phase at 50 uM after 24 hrs by propidium iodide staining based flow cytometric analysis (reference value: 6.68%); format: functional; how it was run: as §1
[17] = Induction of apoptosis in human NTUB1 cells assessed as decrease in JC-1 aggregation at 50 uM after 24 hrs by flow cytometric analysis; format: functional; design: scale not given: the % may be the effect or the level left; how it was run: as §3
[18] = system: NTUB1; test: Induction of apoptosis in human NTUB1 cells assessed as activation of caspase 3 at 10 to 50 uM by Western blot analysis; format: functional, cell-based
[19] = Cytotoxicity against immortalized human SV-HUC1 cells after 72 hrs by MTT assay; format: cell-based; conditions: sv-huc1, 72 h; how it was run: as §5
[20] = Cell cycle arrest in human NTUB1 cells assessed as accumulation at G1 phase at 50 uM after 24 hrs by propidium iodide staining based flow cytometric analysis (reference value: 50.64%); format: functional; how it was run: as §1
[21] = Induction of apoptosis in human NTUB1 cells assessed as decrease in JC-1 aggregation at 25 uM after 24 hrs by flow cytometric analysis; format: functional; design: scale not given: the % may be the effect or the level left; how it was run: as §3
[22] = biological target: Cellular tumor antigen p53 (Homo sapiens) (UniProt P04637); test: Increase in p53 phosphorylation in human NTUB1 cells after 24 hrs by Western blot analysis; format: cell-based
How it was run: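 NTUB1 cells exposed 24 h to 0–50 µM (10 µM cisplatin comparator), or to 50 µM with or without 1 mM NAC; lysed in boiled sample buffer, SDS–PAGE, nitrocellulose semi-dry transfer, milk-blocked in TBST, primary antibodies (p-p53 Ser15, p53 DO1, β-actin) overnight at 4 °C, secondary 1 h, ECL detection; triplicate experiments.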

[23] = Cytotoxicity against human NTUB1 cells after 72 hrs by MTT assay; format: functional, cell-based; conditions: NTUB1, 72 h; how it was run: as §5
[24] = Cell cycle arrest in human NTUB1 cells assessed as accumulation at G2/M phase at 25 uM after 24 hrs by propidium iodide staining based flow cytometric analysis (reference value: 20.37%); format: functional; how it was run: as §1
[25] = Cell cycle arrest in human NTUB1 cells assessed as accumulation at S phase at 50 uM after 24 hrs by propidium iodide staining based flow cytometric analysis (reference value: 20.37%); format: functional; how it was run: as §1
[26] = Cell cycle arrest in human NTUB1 cells assessed as accumulation at G2/M phase at 75 uM after 24 hrs by propidium iodide staining based flow cytometric analysis (reference value: 20.37%); format: functional; how it was run: as §1

Chain of Cellular tumor antigen p53 (Homo sapiens) (P04637 whole entry, looked up): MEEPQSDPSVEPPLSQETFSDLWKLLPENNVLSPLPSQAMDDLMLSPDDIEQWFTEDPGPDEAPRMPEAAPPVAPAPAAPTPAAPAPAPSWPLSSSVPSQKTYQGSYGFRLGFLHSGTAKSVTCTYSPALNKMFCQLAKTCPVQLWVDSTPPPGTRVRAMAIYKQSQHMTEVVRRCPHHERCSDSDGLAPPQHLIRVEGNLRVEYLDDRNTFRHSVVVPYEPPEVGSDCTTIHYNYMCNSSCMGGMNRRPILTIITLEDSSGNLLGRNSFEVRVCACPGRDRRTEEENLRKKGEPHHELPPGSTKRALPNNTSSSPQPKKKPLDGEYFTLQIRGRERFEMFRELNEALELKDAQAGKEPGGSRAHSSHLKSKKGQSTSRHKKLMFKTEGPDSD

In the case of C=C(C)[C@@H]1CC[C@]2(C)[C@H](C(=O)C=C3[C@@H]4C[C@@](C)(C(=O)NC(C)C)CC[C@]4(C)CC[C@]32C)[C@@]1(C)CCC(=O)NC(C)C, the Activity [1] is reported as 5.22%, the Activity [2] is reported as 85.6% and the Activity [3] is reported as 49.5%. The Activity [4] was 78.4%, the Activity [5] was 55.65% and the Activity [6] was 12.7%. It also gave an Activity [7] of 94.14%, an Activity [8] of 14.7% and an Activity [9] of 87.17%. For the same compound, the Activity [10] was “Active”, the Activity [11] was 2.79% and the Activity [12] was 5.45%. For the same compound, the Activity [13] was 20.4%, the Activity [14] was “Dose-dependent effect” and the Activity [15] was 66.1%. The Activity [16] was 55.7%, the Activity [17] was 44.07% and the Activity [18] was “inactive”. The Activity [19] was “Non-toxic”, the Activity [20] was 35.7% and the Activity [21] was 12.65%. The Activity [22] was “Dose-dependent effect”, the IC50 [23] was 4.76 µM and the Activity [24] was 12.7%. The Activity [25] was 3.15% and the Activity [26] was 4%.
